Drawing on ChEMBL document CHEMBL3867452, “Acylphloroglucinolated Catechin and Phenylethyl Isocoumarin Derivatives from Agrimonia pilosa” (J Nat Prod, 2016), this text covers IC50 and Activity for six molecules.

For one data set, the system named is BV-2. The data set is described as follows: Inhibition of LPS-induced NO production in mouse BV2 cells preincubated for 1 hr followed by LPS addition measured after 24 hrs by Griess assay. It counts as functional, cell-based. The procedure, abridged: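 BV2 cells seeded at 4 × 10^4 cells/well. Compounds were dissolved in DMSO, final DMSO under 0.1%. Pretreatment lasted 1 h, then LPS 500 ng/mL was added and cells incubated 24 h. Nitrite in the medium was measured by Griess assay. IC50 given as mean ± SD of three experiments; ω-nitro-L-arginine methyl ester served as positive control.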
In general terms: Nitrite, measured by Griess reagent, commonly stands in for NO production.

The species entered for the next data set is Mus musculus. The experiment in a line: Cytotoxicity against mouse BV2 cells assessed as reduction in cell viability after 24 hrs by MTT assay. In kind it is toxicity, cell-based. As to conditions: bv-2, 24 h. The procedure, abridged: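 BV2 microglia kept in DMEM with 10% FBS, penicillin 100 IU/mL and streptomycin, at 37.8 °C under 5% CO2. Cells were incubated 24 h in 96-well plates. Medium was then replaced with MTT 0.2 mg/mL for 3 h at 37.8 °C, and formazan was dissolved in DMSO. Absorbance read at 540 nm; viability given as percent of control.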
For orientation: Formazan colour is commonly taken as a measure of viable cells.

Turning to `COC(=O)[C@@H](N)CCCNC(=N)N[N+](=O)[O-]` [L-NAME], 24.7 µM corresponded to half-maximal inhibition in the data set with BV-2 (IC50).

`CCC(C)C(=O)c1c(O)c(Cc2c(O)cc(O)c3c2O[C@H](c2ccc(O)c(O)c2)[C@@H](O)C3)c(O)c(C)c1OC` (stereo partly specified) came in with an IC50 with BV-2 of 60.4 µM. For the same molecule, the Activity result in the data set filed under Mus musculus is recorded as “Non-Toxic”. For `CCCC(=O)c1c(O)c(Cc2c(O)cc(O)c3c2O[C@H](c2ccc(O)c(O)c2)[C@@H](O)[C@@H]3c2c(O)cc(O)c3c2O[C@H](c2ccc(O)c(O)c2)[C@H](O)C3)c(O)c(C)c1OC` the same measures were 43.6 to 52.4 µM and “Non-Toxic”.

For the molecule `COc1c(C)c(O)c(Cc2c(O)cc(O)c3c2O[C@H](c2ccc(O)c(O)c2)[C@@H](O)[C@@H]3c2c(O)cc(O)c3c2O[C@H](c2ccc(O)c(O)c2)[C@H](O)C3)c(O)c1C(=O)C(C)C`, in the data set on BV-2, the IC50 turned out to be 38.1 µM. Also, the Activity entry in the data set filed under Mus musculus is recorded as “Non-Toxic”. Turning to `COc1c(C)c(O)c(Cc2c(O)cc(O)c3c2O[C@H](c2ccc(O)c(O)c2)[C@@H](O)C3)c(O)c1C(=O)C(C)C`, the IC50 with BV-2 was 54.6 µM. Besides, in the data set listed under Mus musculus, the Activity result is given as “Non-Toxic”. `CCCC(=O)c1c(O)c(Cc2c(O)cc(O)c3c2O[C@H](c2ccc(O)c(O)c2)[C@@H](O)C3)c(O)c(C)c1OC`: in the data set with BV-2, the IC50 was in the range of 38.1 to 43.6 µM. For the same molecule, the Activity result in the data set filed under Mus musculus is on record as “Non-Toxic”.

The term IC50 denotes the point on the concentration scale where inhibition reaches its midpoint.
